Experimental data as given in ChEMBL document CHEMBL1770121 (Bioorg Med Chem, 2011).
≈ marks a conversion by molar mass, not a printed value.

How the values were obtained:
[1] = tested on: A549; assay: Antiproliferative activity against human A549 cells after 48 hrs by MTT assay; assay type: functional, cell-based; settings: A549, 48 h
Outline: (§1)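 Log-phase cells grown in RPMI 1640 with 10% FBS were seeded at 2 × 10⁴ cells/mL and left 24 h at 37 °C, 5% CO₂. […] After 48 h MTT was added and the formazan dissolved in 10% SDS–5% isobutyl alcohol–0.01 M HCl overnight at 37 °C. OD was read at 570 nm, three replicate wells per concentration.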

[2] = Inhibition of bovine brain tubulin polymerization after 20 mins by turbidimetry; set-up: species or system Bos taurus
Outline: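 Varying concentrations were preincubated with 10 µM tubulin in glutamate buffer at 30 °C, then cooled to 0 °C. GTP was added and the mixtures moved to 0 °C cuvettes in a recording spectrophotometer. Assembly was followed by turbidity on warming to 30 °C.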

[3] = tested on: HepG2; assay: Antiproliferative activity against human HepG2 cells after 48 hrs by MTT assay; assay type: functional, cell-based; settings: HepG2, 48 h; outline: as §1
[4] = tested on: B16-F10; assay: Antiproliferative activity against mouse B16F10 cells after 48 hrs by MTT assay; assay type: functional, cell-based; settings: B16-F10, 48 h; outline: as §1
[5] = tested on: B16-F10; assay: Cell cycle arrest in mouse B16F10 cells assessed as accumulation at G2/M phase at 5 ug/ml after 24 hrs by flow cytometry (Rbv = 12.27%); assay type: functional
[6] = tested on: B16-F10; assay: Cell cycle arrest in mouse B16F10 cells assessed as accumulation at S phase at 5 ug/ml after 24 hrs by flow cytometry (Rbv = 14.96%); assay type: functional
[7] = tested on: B16-F10; assay: Cell cycle arrest in mouse B16F10 cells assessed as accumulation at S phase at 1 ug/ml after 24 hrs by flow cytometry (Rbv = 14.96%); assay type: functional
[8] = tested on: B16-F10; assay: Cell cycle arrest in mouse B16F10 cells assessed as accumulation at G2/M phase at 1 ug/ml after 24 hrs by flow cytometry (Rbv = 12.27%); assay type: functional
[9] = tested on: B16-F10; assay: Cell cycle arrest in mouse B16F10 cells assessed as accumulation at Go/G1 phase at 1 ug/ml after 24 hrs by flow cytometry (Rbv = 66.15%); assay type: functional
[10] = tested on: B16-F10; assay: Cell cycle arrest in mouse B16F10 cells assessed as accumulation at Go/G1 phase at 5 ug/ml after 24 hrs by flow cytometry (Rbv = 66.15%); assay type: functional

Row | Compound | IC50 [1] | IC50 [2] | IC50 [3] | IC50 [4] | Activity [5] | Activity [6] | Activity [7] | Activity [8] | Activity [9] | Activity [10]
1 | COc1ccc(/C=C/c2cc(OC)cc(OC)c2/C=C/C(=O)c2ccc(Cl)cc2)cc1 | 6.4 µg/mL (≈ 14.7 µM) | 80 µg/mL (≈ 184 µM) | 13.6 µg/mL (≈ 31.3 µM) | 4.9 µg/mL (≈ 11.3 µM) |  |  |  |  |  | 
2 | CCOc1ccc(C(=O)/C=C/c2c(/C=C/c3ccc(OC)cc3)cc(OC)cc2OC)cc1 | 7.5 µg/mL (≈ 16.9 µM) | 26 µg/mL (≈ 58.5 µM) | 8 µg/mL (≈ 18 µM) | 6.4 µg/mL (≈ 14.4 µM) |  |  |  |  |  | 
3 | COc1ccc(/C=C/c2cc(OC)cc(OC)c2/C=C/C(=O)c2ccccc2C)cc1 | 5.9 µg/mL (≈ 14.2 µM) | 42 µg/mL (≈ 101 µM) | 5.3 µg/mL (≈ 12.8 µM) | 6.1 µg/mL (≈ 14.7 µM) |  |  |  |  |  | 
4 | CCN(CC)c1ccc(C(=O)/C=C/c2c(/C=C/c3ccc(OC)cc3)cc(OC)cc2OC)cc1 | 5.4 µg/mL (≈ 11.5 µM) | 33 µg/mL (≈ 70 µM) | 6.3 µg/mL (≈ 13.4 µM) | 8.1 µg/mL (≈ 17.2 µM) |  |  |  |  |  | 
5 | CCCCCCCCCCCCOc1ccc(C(=O)/C=C/c2c(/C=C/c3ccc(OC)cc3)cc(OC)cc2OC)cc1 | 7.9 µg/mL (≈ 13.5 µM) | 58 µg/mL (≈ 99.2 µM) | 11.6 µg/mL (≈ 19.8 µM) | 12.7 µg/mL (≈ 21.7 µM) |  |  |  |  |  | 
6 | COc1ccc(/C=C/c2cc(OC)cc(OC)c2/C=C/C(=O)c2ccc(N)cc2)cc1 | 3.8 µg/mL (≈ 9.15 µM) | 36 µg/mL (≈ 86.6 µM) | 7.5 µg/mL (≈ 18.1 µM) | 2.8 µg/mL (≈ 6.74 µM) |  |  |  |  |  | 
7 | COc1ccc(/C=C/c2cc(OC)cc(OC)c2/C=C/C(=O)c2ccc(-c3ccccc3)cc2)cc1 | 4.6 µg/mL (≈ 9.65 µM) | 44 µg/mL (≈ 92.3 µM) | 10.5 µg/mL (≈ 22 µM) | 10.6 µg/mL (≈ 22.2 µM) |  |  |  |  |  | 
8 | CCCCCCOc1ccc(C(=O)/C=C/c2c(/C=C/c3ccc(OC)cc3)cc(OC)cc2OC)cc1 | 8.4 µg/mL (≈ 16.8 µM) | 131 µg/mL (≈ 262 µM) | 16.2 µg/mL (≈ 32.4 µM) | 10.4 µg/mL (≈ 20.8 µM) |  |  |  |  |  | 
9 | COc1ccc(/C=C/c2cc(OC)cc(OC)c2/C=C/C(=O)c2cccc(OC)c2)cc1 | 6.1 µg/mL (≈ 14.2 µM) | 59 µg/mL (≈ 137 µM) | 11.6 µg/mL (≈ 26.9 µM) | 4.3 µg/mL (≈ 9.99 µM) |  |  |  |  |  | 
10 | COc1ccc(/C=C/c2cc(OC)cc(OC)c2/C=C/C(=O)c2ccc(OC)cc2)cc1 | 4.5 µg/mL (≈ 10.5 µM) | 43 µg/mL (≈ 99.9 µM) | 4.9 µg/mL (≈ 11.4 µM) | 5.8 µg/mL (≈ 13.5 µM) |  |  |  |  |  | 
11 | COc1ccc(/C=C/c2cc(OC)cc(OC)c2/C=C/C(=O)c2cccc(Br)c2)cc1 | 8.1 µg/mL (≈ 16.9 µM) | 76 µg/mL (≈ 159 µM) | 13 µg/mL (≈ 27.1 µM) | 5.1 µg/mL (≈ 10.6 µM) |  |  |  |  |  | 
12 | COc1ccc(/C=C/c2cc(OC)cc(OC)c2/C=C/C(=O)c2cccc(Cl)c2)cc1 | 5.6 µg/mL (≈ 12.9 µM) | 41 µg/mL (≈ 94.3 µM) | 9.5 µg/mL (≈ 21.8 µM) | 3.3 µg/mL (≈ 7.59 µM) |  |  |  |  |  | 
13 | CCCC(C)Oc1ccc(C(=O)/C=C/c2c(/C=C/c3ccc(OC)cc3)cc(OC)cc2OC)cc1 (configuration not stated) | 9.4 µg/mL (≈ 19.3 µM) | 55 µg/mL (≈ 113 µM) | 11.1 µg/mL (≈ 22.8 µM) | 6.7 µg/mL (≈ 13.8 µM) |  |  |  |  |  | 
14 | COc1ccc(/C=C\c2cc(OC)c(OC)c(OC)c2)cc1O [COMBRETASTATIN A4] | 0.09 µg/mL (≈ 0.284 µM) | 0.7 µg/mL (≈ 2.21 µM) | 0.19 µg/mL (≈ 0.601 µM) | 0.4 µg/mL (≈ 1.26 µM) |  |  |  |  |  | 
15 | COc1ccc(/C=C/c2cc(OC)cc(OC)c2/C=C/C(=O)c2ccccc2)cc1 | 3.9 µg/mL (≈ 9.74 µM) | 34 µg/mL (≈ 84.9 µM) | 6.8 µg/mL (≈ 17 µM) | 3.7 µg/mL (≈ 9.24 µM) |  |  |  |  |  | 
16 | COc1ccc(/C=C/c2cc(OC)cc(OC)c2/C=C/C(=O)c2ccc(Br)cc2)cc1 | 8.3 µg/mL (≈ 17.3 µM) | 72 µg/mL (≈ 150 µM) | 12.9 µg/mL (≈ 26.9 µM) | 6.5 µg/mL (≈ 13.6 µM) |  |  |  |  |  | 
17 | CCCCOc1ccc(C(=O)/C=C/c2c(/C=C/c3ccc(OC)cc3)cc(OC)cc2OC)cc1 | 8.7 µg/mL (≈ 18.4 µM) | 94 µg/mL (≈ 199 µM) | 12.9 µg/mL (≈ 27.3 µM) | 5.3 µg/mL (≈ 11.2 µM) |  |  |  |  |  | 
18 | COc1ccc(/C=C/c2cc(OC)cc(OC)c2/C=C/C(=O)c2ccc(C)c(C)c2)cc1 | 0.1 µg/mL (≈ 0.233 µM) | 2.6 µg/mL (≈ 6.07 µM) | 0.2 µg/mL (≈ 0.467 µM) | 1.4 µg/mL (≈ 3.27 µM) | 72.1% | 7.04% | 13.99% | 31.5% | 39.65% | 10.05%
19 | COc1ccc(/C=C/c2cc(OC)cc(OC)c2/C=C/C(=O)c2ccc(C(F)(F)F)cc2)cc1 | 7.8 µg/mL (≈ 16.6 µM) | 150 µg/mL (≈ 320 µM) | 18.7 µg/mL (≈ 39.9 µM) | 4.3 µg/mL (≈ 9.18 µM) |  |  |  |  |  | 
20 | COc1ccc(/C=C/c2cc(OC)cc(OC)c2/C=C/C(=O)c2ccc(F)cc2)cc1 | 6.6 µg/mL (≈ 15.8 µM) | 64 µg/mL (≈ 153 µM) | 12.2 µg/mL (≈ 29.2 µM) | 5.3 µg/mL (≈ 12.7 µM) |  |  |  |  |  | 
21 | COc1ccc(/C=C/c2cc(OC)cc(OC)c2/C=C/C(=O)c2ccc(Cl)c(Cl)c2)cc1 | 5.9 µg/mL (≈ 12.6 µM) | 47 µg/mL (≈ 100 µM) | 10.8 µg/mL (≈ 23 µM) | 7.5 µg/mL (≈ 16 µM) |  |  |  |  |  | 
22 | COc1ccc(/C=C/c2cc(OC)cc(OC)c2/C=C/C(=O)c2ccc(C)cc2C)cc1 | 0.3 µg/mL (≈ 0.7 µM) | 4.1 µg/mL (≈ 9.57 µM) | 0.9 µg/mL (≈ 2.1 µM) | 4 µg/mL (≈ 9.33 µM) |  |  |  |  |  | 
23 | COc1cc2c(c(OC)c1OC)-c1ccc(OC)c(=O)cc1[C@@H](NC(C)=O)CC2 [COLCHICINE] | 0.12 µg/mL (≈ 0.3 µM) |  | 0.23 µg/mL (≈ 0.576 µM) | 0.5 µg/mL (≈ 1.25 µM) |  |  | 2.29% | 90.46% | 2.65% | 
24 | COc1ccc(/C=C/c2cc(OC)cc(OC)c2/C=C/C(=O)c2ccc(C)cc2)cc1 | 3.6 µg/mL (≈ 8.69 µM) | 29 µg/mL (≈ 70 µM) | 4.8 µg/mL (≈ 11.6 µM) | 5.3 µg/mL (≈ 12.8 µM) |  |  |  |  |  | 
25 | Oc1ccc(/C=C/c2cc(O)cc(O)c2)cc1 [RESVERATROL] | 30.4 µg/mL (≈ 133 µM) | 158 µg/mL (≈ 692 µM) | 38.9 µg/mL (≈ 170 µM) | 37.3 µg/mL (≈ 163 µM) |  |  |  |  |  | 
26 | COc1ccc(/C=C/c2cc(OC)cc(OC)c2/C=C/C(=O)c2ccc(N3CCOCC3)cc2)cc1 | 3.8 µg/mL (≈ 7.83 µM) | 38 µg/mL (≈ 78.3 µM) | 7.3 µg/mL (≈ 15 µM) | 3.3 µg/mL (≈ 6.8 µM) |  |  |  |  |  | 
